# Test results reported in ChEMBL document CHEMBL1138555, “N-acylated and N,N'-diacylated imidazolidine-2-thione derivatives and N,N'-diacylated tetrahydropyrimidine-2(1H)-thione analogues: synthesis and antiproliferative activity” (Eur J Med Chem, 2009).
# Test system: NCI/ADR-RES
# Assay: Growth inhibition of human NCI/ADR-RES cells after 48 hrs by sulforhodamine B assay
# Assay type: functional
# Settings: not given
# Procedure, shortened: (§1)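 NCI screen panel. Five 10-fold concentrations from 10^-4 to 10^-8 M. Exposure for the last 48 h of a 72 h incubation. Growth estimated by sulforhodamine B protein assay. GI50 is the concentration giving 50% growth inhibition. Where that level was not reached or was exceeded, the value is given as above or below the highest or lowest concentration tested.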
row,SMILES,GI50
1,COC(=O)/C(C#N)=C/N1CCN(C(=O)c2ccco2)C1=S,24 µM

# Test system: SNB-19
# Assay: Growth inhibition of human SNB19 cells after 48 hrs by sulforhodamine B assay
# Assay type: functional
# Settings: SNB-19, 48 h
# Procedure, shortened: (§2)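 NCI in vitro panel screen. Compounds tested at five 10-fold dilutions, 10^-4 to 10^-8 M. Cells in 96-well plates were exposed for the last 48 h of a 72 h incubation. Viability/growth was read by sulforhodamine B protein assay. GI50 is the concentration giving 50% growth inhibition. Values beyond the tested range are reported as greater or less than the maximum or minimum concentration.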
row,SMILES,GI50
1,COC(=O)/C(C#N)=C/N1CCN(C(=O)c2ccco2)C1=S,54.9 µM

# Test system: EKVX
# Assay: Growth inhibition of human EKVX cells after 48 hrs by sulforhodamine B assay
# Assay type: functional
# Settings: not given
# Procedure, shortened: as §1
row,SMILES,GI50
1,COC(=O)/C(C#N)=C/N1CCN(C(=O)c2ccco2)C1=S,10.2 µM

# Test system: CAKI-1
# Assay: Growth inhibition of human Caki1 cells after 48 hrs by sulforhodamine B assay
# Assay type: functional
# Settings: CAKI-1, 48 h
# Procedure, shortened: as §1
row,SMILES,GI50
1,COC(=O)/C(C#N)=C/N1CCN(C(=O)c2ccco2)C1=S,3.4 µM

# Test system: PC-3
# Assay: Growth inhibition of human PC3 cells after 48 hrs by sulforhodamine B assay
# Assay type: functional
# Settings: PC-3, 48 h
# Procedure, shortened: as §1
row,SMILES,GI50
1,COC(=O)/C(C#N)=C/N1CCN(C(=O)c2ccco2)C1=S,6.8 µM

# Test system: U-251
# Assay: Growth inhibition of human U251 cells after 48 hrs by sulforhodamine B assay
# Assay type: functional
# Settings: U-251, 48 h
# Procedure, shortened: as §2
row,SMILES,GI50
1,COC(=O)/C(C#N)=C/N1CCN(C(=O)c2ccco2)C1=S,6.8 µM

# Test system: HCT-116
# Assay: Growth inhibition of human HCT116 cells after 48 hrs by sulforhodamine B assay
# Assay type: functional
# Settings: HCT-116, 48 h
# Procedure, shortened: as §1
row,SMILES,GI50
1,COC(=O)/C(C#N)=C/N1CCN(C(=O)c2ccco2)C1=S,4 µM

# Test system: BT-549
# Assay: Growth inhibition of human BT549 cells after 48 hrs by sulforhodamine B assay
# Assay type: functional
# Settings: BT-549, 48 h
# Procedure, shortened: as §1
row,SMILES,GI50
1,COC(=O)/C(C#N)=C/N1CCN(C(=O)c2ccco2)C1=S,4.2 µM

# Test system: OVCAR-4
# Assay: Growth inhibition of human OVCAR4 cells after 48 hrs by sulforhodamine B assay
# Assay type: functional
# Settings: OVCAR-4, 48 h
# Procedure, shortened: as §1
row,SMILES,GI50
1,COC(=O)/C(C#N)=C/N1CCN(C(=O)c2ccco2)C1=S,23.3 µM

# Test system: NCI-H460
# Assay: Growth inhibition of human NCI-H460 cells after 48 hrs by sulforhodamine B assay
# Assay type: functional
# Settings: NCI-H460, 48 h
# Procedure, shortened: as §1
row,SMILES,GI50
1,COC(=O)/C(C#N)=C/N1CCN(C(=O)c2ccco2)C1=S,2500 nM

# Test system: TK-10
# Assay: Growth inhibition of human TK10 cells after 48 hrs by sulforhodamine B assay
# Assay type: functional
# Settings: TK-10, 48 h
# Procedure, shortened: as §2
row,SMILES,GI50
1,COC(=O)/C(C#N)=C/N1CCN(C(=O)c2ccco2)C1=S,3.6 µM

# Test system: K562
# Assay: Growth inhibition of human K562 cells after 48 hrs by sulforhodamine B assay
# Assay type: functional
# Settings: K562, 48 h
# Procedure, shortened: as §1
row,SMILES,GI50
1,COC(=O)/C(C#N)=C/N1CCN(C(=O)c2ccco2)C1=S,3.7 µM

# Test system: SF-268
# Assay: Growth inhibition of human SF268 cells after 48 hrs by sulforhodamine B assay
# Assay type: functional
# Settings: SF-268, 48 h
# Procedure, shortened: as §1
row,SMILES,GI50
1,COC(=O)/C(C#N)=C/N1CCN(C(=O)c2ccco2)C1=S,4.8 µM

# Test system: MOLT-4
# Assay: Growth inhibition of human MOLT4 cells after 48 hrs by sulforhodamine B assay
# Assay type: functional
# Settings: MOLT-4, 48 h
# Procedure, shortened: as §1
row,SMILES,GI50
1,COC(=O)/C(C#N)=C/N1CCN(C(=O)c2ccco2)C1=S,7.4 µM

# Test system: A549
# Assay: Growth inhibition of human A549 cells after 48 hrs by sulforhodamine B assay
# Assay type: functional
# Settings: A549, 48 h
# Procedure, shortened: as §1
row,SMILES,GI50
1,COC(=O)/C(C#N)=C/N1CCN(C(=O)c2ccco2)C1=S,14.6 µM

# Test system: RXF 393
# Assay: Growth inhibition of human RXF393 cells after 48 hrs by sulforhodamine B assay
# Assay type: functional
# Settings: RXF 393, 48 h
# Procedure, shortened: as §1
row,SMILES,GI50
1,COC(=O)/C(C#N)=C/N1CCN(C(=O)c2ccco2)C1=S,3.1 µM

# Test system: SK-MEL-5
# Assay: Growth inhibition of human SK-MEL-5 cells after 48 hrs by sulforhodamine B assay
# Assay type: functional
# Settings: SK-MEL-5, 48 h
# Procedure, shortened: as §1
row,SMILES,GI50
1,COC(=O)/C(C#N)=C/N1CCN(C(=O)c2ccco2)C1=S,14.8 µM

# Test system: SF-295
# Assay: Growth inhibition of human SF295 cells after 48 hrs by sulforhodamine B assay
# Assay type: functional
# Settings: SF-295, 48 h
# Procedure, shortened: as §1
row,SMILES,GI50
1,COC(=O)/C(C#N)=C/N1CCN(C(=O)c2ccco2)C1=S,26 µM

# Test system: OVCAR-3
# Assay: Growth inhibition of human OVCAR-3 cells after 48 hrs by sulforhodamine B assay
# Assay type: functional
# Settings: OVCAR-3, 48 h
# Procedure, shortened: as §1
row,SMILES,GI50
1,COC(=O)/C(C#N)=C/N1CCN(C(=O)c2ccco2)C1=S,4.9 µM

# Test system: SK-MEL-2
# Assay: Growth inhibition of human SK-MEL-2 cells after 48 hrs by sulforhodamine B assay
# Assay type: functional
# Settings: SK-MEL-2, 48 h
# Procedure, shortened: as §1
row,SMILES,GI50
1,COC(=O)/C(C#N)=C/N1CCN(C(=O)c2ccco2)C1=S,2900 nM

# Test system: MT4
# Assay: Antiproliferative activity against human MT4 cells assessed as reduction of growth by MTT assay
# Assay type: functional, cell-based
# Settings: not given
# Procedure, shortened: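 MT-4 lymphoblastoid T cells (ATCC) in RPMI 1640 with 10% FCS, penicillin/streptomycin, checked for mycoplasma. 1 × 10⁴ mock-infected cells per well with serial dilutions from a 100 mM DMSO stock. Incubated 4 days at 37 °C, viable cells counted by MTT. IC50 versus untreated controls by linear regression. Mean of three separate experiments.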
row,SMILES,IC50
1,COC(=O)/C(C#N)=C/N1CCN(C(=O)c2ccco2)C1=S,5 µM

# Test system: NCI-H322M
# Assay: Growth inhibition of human NCI-H322M cells after 48 hrs by sulforhodamine B assay
# Assay type: functional
# Settings: not given
# Procedure, shortened: as §1
row,SMILES,GI50
1,COC(=O)/C(C#N)=C/N1CCN(C(=O)c2ccco2)C1=S,14 µM

# Test system: HOP-62
# Assay: Growth inhibition of human HOP62 cells after 48 hrs by sulforhodamine B assay
# Assay type: functional
# Settings: HOP-62, 48 h
# Procedure, shortened: as §1
row,SMILES,GI50
1,COC(=O)/C(C#N)=C/N1CCN(C(=O)c2ccco2)C1=S,22.3 µM

# Test system: HT-29
# Assay: Growth inhibition of human HT-29 cells after 48 hrs by sulforhodamine B assay
# Assay type: functional
# Settings: HT-29, 48 h
# Procedure, shortened: as §1
row,SMILES,GI50
1,COC(=O)/C(C#N)=C/N1CCN(C(=O)c2ccco2)C1=S,12.2 µM

# Test system: COLO 205
# Assay: Growth inhibition of human COLO205 cells after 48 hrs by sulforhodamine B assay
# Assay type: functional
# Settings: COLO 205, 48 h
# Procedure, shortened: as §1
row,SMILES,GI50
1,COC(=O)/C(C#N)=C/N1CCN(C(=O)c2ccco2)C1=S,31.7 µM

# Test system: SN12C
# Assay: Growth inhibition of human SN12C cells after 48 hrs by sulforhodamine B assay
# Assay type: functional
# Settings: not given
# Procedure, shortened: as §2
row,SMILES,GI50
1,COC(=O)/C(C#N)=C/N1CCN(C(=O)c2ccco2)C1=S,3.7 µM
